Results reported in ChEMBL document CHEMBL1136771, “Differential binding modes of diacylglycerol (DAG) and DAG lactones to protein kinase C (PK-C)” (J Med Chem, 2003).

Test: Partition coefficient (logP)
Type: physicochemical
Settings: octanol/water
Method in brief: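 Octanol/water log P was calculated, not measured, using a fragment-based atom/fragment-contribution estimation program applied to each ligand structure.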

logP	Structure (SMILES)
5.8	CC(C)C(CC(=O)OC[C@H](CO)OC(=O)CC(C(C)C)C(C)C)C(C)C
4.1	CC(C)C/C=C1/CC(CO)(COC(=O)CC(C(C)C)C(C)C)OC1=O (stereo not given)
3.2	CC(C)=C1CC(CO)(COC(=O)CC(C(C)C)C(C)C)OC1=O (stereo not given)
5.7	CC(C)C(=CC(=O)O[C@@H](CO)COC(=O)CC(C(C)C)C(C)C)C(C)C
3.2	CC(C)CC(=O)OCC1(CO)CC(=C(C(C)C)C(C)C)C(=O)O1 (stereo not given)
4.1	CC(C)CC(=O)OCC1(CO)C/C(=C/CC(C(C)C)C(C)C)C(=O)O1 (stereo not given)
4.1	CC(C)C/C=C1\CC(CO)(COC(=O)CC(C(C)C)C(C)C)OC1=O (stereo not given)
4.1	CC(C)CC(=O)OCC1(CO)C/C(=C\CC(C(C)C)C(C)C)C(=O)O1 (stereo not given)
3.9	CC(C)=CC(=O)O[C@@H](CO)COC(=O)CC(C(C)C)C(C)C
3.9	CC(C)CC(=O)OC[C@H](CO)OC(=O)C=C(C(C)C)C(C)C
